Measured values collected from several papers.
Each line is one published result; the experiments were not run side by side.
Target: Acetylcholinesterase (ACHE, Homo sapiens, UniProt P22303)
Observed: enzyme activity
Mode: inhibitor

Structure (SMILES) | technique | IC50
COc1cc(-c2nc3ccccc3s2)cc2c1OCC(=O)N2CC(=O)NCC(=O)O | Ellman | > 299000 nM
CC(=O)c1c(C)c2cnc(Nc3ccc(C4CCN(CCS(C)(=O)=O)CC4)cn3)nc2n(C2CCCC2)c1=O | – | 250 nM
CC(C)c1cc2c(c(O)c1O)[C@@]13CCCC(C)(C)[C@@H]1[C@@H](O)[C@@H]2OC3=O | – | 0.98 nM
COc1cc(-c2nc3ccccc3s2)cc2c1OCC(=O)N2CC(=O)N[C@H](C(=O)O)C(C)C | Ellman | > 273000 nM
CC(C)c1cc2c(c(O)c1O)[C@@]13CCCC(C)(C)[C@@H]1C[C@@H]2OC3=O | – | 0.81 nM
O=c1cc(CSc2ccc(N=Cc3cccc(F)c3)cc2)occ1O | Ellman | 26300 nM
Cc1ccc(NC(=O)CSc2nnc(COc3ccc4ccccc4c3)n2-c2ccccc2)c(C)c1 | Ellman | 697 nM
O=c1cc(CSc2ccc(N=Cc3cccc(Br)c3)cc2)occ1O | Ellman | 5580 nM
Cc1ccc(NC(=O)CSc2nnc(COc3ccc4ccccc4c3)n2-c2ccccc2)cc1C | Ellman | 778 nM
COc1cc(-c2nc3ccccc3s2)cc(NC(C)=O)c1OCC(=O)N[C@H](C(=O)O)C(C)C | Ellman | > 271000 nM
CCOc1ccc(NC(=O)CSc2nnc(COc3ccc4ccccc4c3)n2-c2ccccc2)cc1 | Ellman | 815 nM
O=c1cc(CSc2ccc(N=Cc3cccc(O)c3)cc2)occ1O | Ellman | 3640 nM
CC[C@H](C)[C@@H](NC(=O)COc1c(NC(C)=O)cc(-c2nc3ccccc3s2)cc1OC)C(=O)O | Ellman | > 264000 nM
CCOc1cccc(NC(=O)CSc2nnc(COc3ccc4ccccc4c3)n2-c2ccccc2)c1 | Ellman | 1150 nM
O=c1cc(CSc2ccc(N=Cc3ccc(Br)cc3)cc2)occ1O | Ellman | 570 nM
